Results on three molecules are retold here after PMC33344 (BMC Chemical Biology, 2001).

Series [1] is described as follows: Fluorophore spectral analysis. Particulars: 10 nM in PBS, pH 7.4. Format: physicochemical. The gist of the method: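 Fluorophore-labelled substance P conjugates were analysed in a spectrofluorometer at 10 nM in PBS, pH 7.4, as solvent. Excitation and emission spectra were recorded for each conjugate, and peak wavelengths were read from the curves.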
Series [2] deals with bullfrog sympathetic ganglia SPR (bfSPR) (Aquarana catesbeiana, UniProt Q98982). Briefly: Whole cell recording of M-type K+ current. Particulars: for inhibition of IM: single bullfrog sympathetic neurons. The format is cell-based.
Sequence of bullfrog sympathetic ganglia SPR (bfSPR) (Q98982 whole entry): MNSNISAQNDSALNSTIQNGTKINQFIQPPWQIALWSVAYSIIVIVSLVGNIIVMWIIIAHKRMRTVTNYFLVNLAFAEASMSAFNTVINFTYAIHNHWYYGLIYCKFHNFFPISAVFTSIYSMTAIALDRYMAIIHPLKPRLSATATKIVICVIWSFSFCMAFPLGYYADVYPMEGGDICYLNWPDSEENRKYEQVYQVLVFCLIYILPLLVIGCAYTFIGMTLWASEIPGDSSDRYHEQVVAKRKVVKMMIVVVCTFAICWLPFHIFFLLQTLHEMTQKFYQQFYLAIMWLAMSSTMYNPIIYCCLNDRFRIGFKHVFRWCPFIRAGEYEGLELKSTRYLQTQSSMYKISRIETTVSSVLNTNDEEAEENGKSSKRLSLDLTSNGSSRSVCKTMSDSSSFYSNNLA

On to “fluorescein-SP: Substance P with fluorescein covalently linked at Lys3; Molecular Probes product S-13424”, for which, in series [1], the peak excitation is reported as 495 nm and the “peak of the emission curve” value was 520 nm.

With “Alexa 488-SP: Substance P with Alexa 488 covalently linked at Lys3; Molecular Probes product S-13426”, the “inhibition of IM” value in series [2] (100 nM, 0.1 µM) is reported as “did not inhibit IM”. Also, the “inhibition of IM” value in series [2] (1 μM) is “did not inhibit IM”. Further, in series [1], the peak excitation was found to be 490 nm and the “peak of the emission curve” value was found to be 515 nm.

By inhibition is commonly meant the drop in the measured response relative to a control, in per cent. `CSCC[C@H](NC(=O)[C@H](CC(C)C)NC(=O)CNC(=O)[C@H](Cc1ccccc1)NC(=O)[C@H](Cc1ccccc1)NC(=O)[C@H](CCC(N)=O)NC(=O)[C@H](CCC(N)=O)NC(=O)[C@@H]1CCCN1C(=O)[C@H](CCCCN)NC(=O)[C@@H]1CCCN1C(=O)[C@@H](N)CCCN=C(N)N)C(N)=O` [SP, reference compound]: in series [2] (read-out: inhibition of IM), the inhibition at 0.1 µM was around 70%.
